In the library only some 0.72% were active in any assay of this set; here they are far more common.
bIAP activator = increases bovine intestinal alkaline phosphatase activity | purified bovine IAP, CDP-star luminescence, 30 min; stronger effect = higher value; fold of DMSO-control signal, blank-subtracted | activation factor at 20 µM | 200,000 compounds, 0.17% hits;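 active = activation factor of 2 or more at 20 µM, a signal rise over negative controls twice the positive control's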
mIAP block = mouse IAP inhibition; purified mouse IAP, CDP-Star luminescence, 30 min; inhibition, % at 10 µM; 330,000 compounds, 0.2% hits; AID 2806;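 active = inhibition of at least 40% at 10 µM in the primary screen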
mIAP act = mouse IAP activation | muIAP, CDP-Star luminescence, 30 min; stronger effect = higher value; 1 = vehicle-only enzyme signal, 0 = enzyme-free wells | activation factor at 10 µM | 330,000 compounds, 0.24% hits;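 active = activation factor of at least 2 at 20 µM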
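Assay system: mouse IAP enzyme; reagent: chemiluminescent substrate CDP-Star; dosing: test compounds delivered from DMSO solution; schedule: 30 min at room temperature; measured by: luminescence from enzymatic CDP-Star hydrolysis; controls: DMSO-only wells and no-enzyme negative control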
bIAP inhibitor = intestinal alkaline phosphatase (bovine) inhibition. purified bovine IAP, CDP-star luminescence, 30 min. 190,000 tested, under 10 active. inhibition, % at 20 µM;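 active = over 50% inhibition of intestinal alkaline phosphatase at 20 µM in the single-dose screen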
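System: Purified bovine intestinal alkaline phosphatase (IAP) enzyme | Input: IAP diluted 1/65,000,000 in the well | Also added: CDP-star chemiluminescent phosphatase substrate, 30 µM final | Dosing: 20 µM single dose | Times: Enzyme reaction for 30 min at room temperature | Detection: Luminescence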
hIAP act = human IAP activation; purified human IAP, CDP-Star luminescence, 30 min; stronger effect = higher value; 1 = vehicle-only enzyme, 0 = enzyme-free background; activation factor at 10 µM; 330,000 compounds, 0.16% hits; AID 2524;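 active = activation factor of the enzyme at least 2-fold when tested at 20 µM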
Target sequence (P09923 whole entry, looked up): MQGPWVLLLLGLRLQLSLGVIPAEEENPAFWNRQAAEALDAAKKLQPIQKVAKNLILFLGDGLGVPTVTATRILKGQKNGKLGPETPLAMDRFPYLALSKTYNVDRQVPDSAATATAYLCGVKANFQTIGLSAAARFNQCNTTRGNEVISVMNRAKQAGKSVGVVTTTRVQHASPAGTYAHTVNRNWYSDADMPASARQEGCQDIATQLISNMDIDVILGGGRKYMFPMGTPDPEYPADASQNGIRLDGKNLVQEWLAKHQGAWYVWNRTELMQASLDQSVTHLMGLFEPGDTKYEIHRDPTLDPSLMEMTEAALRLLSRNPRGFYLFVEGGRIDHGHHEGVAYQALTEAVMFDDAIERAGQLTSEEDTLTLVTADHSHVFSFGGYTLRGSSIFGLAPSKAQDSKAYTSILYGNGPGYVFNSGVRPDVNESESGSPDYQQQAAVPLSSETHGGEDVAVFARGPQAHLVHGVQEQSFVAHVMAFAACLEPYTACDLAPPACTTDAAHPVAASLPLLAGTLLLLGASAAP
hIAP inh = human IAP inhibition; 330,000 compounds, 0.12% hits; inhibition, % at 10 µM; P09923; AID 2544; purified IAP, CDP-Star luminescence, 30 min;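 active = inhibition reaching a set limit with compound at 10 µM in the primary screen, cut at about 35% in these data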
Each line names hits and unclear results; the compound was inactive in the other large screens.

Cc1cc(-c2csc(N)n2)c(C)n1C	none
COc1cccc(C2CN(c3ccc(F)cc3F)N=C2c2cccs2)c1OC (stereo unspecified)	mIAP act 2
Cc1cc2nc(C3CCN(CC4COc5ccccc5O4)CC3)[nH]c2cc1C (stereo unspecified)	bIAP activator 4.5
O=C1C(Nc2ccccc2)=C(N2CCCCC2)C(=O)c2ccccc21	none
Fc1c(F)c(F)c(N/N=C/c2c[nH]c3ccccc23)c(F)c1F	bIAP activator 2.7
COc1ccccc1OC(=O)c1cc2ccccc2oc1=O	none (no result: bIAP activator, bIAP inhibitor)
CC(=O)Nc1ccc(NC(=O)Nc2ccc3c(c2)N(C)C(=O)CS3)cc1	none
C/C(N)=C(/C#N)C(=O)CSc1nnc(COc2ccccc2Cl)o1	bIAP activator 2.1
Cn1cc(NC(=O)Nc2ccc(C(F)(F)F)cc2)c(C(F)(F)F)n1	mIAP act 2.9 (no result: bIAP activator, bIAP inhibitor)
FC(F)(F)c1ccc(NC(=S)NC2CCCCC2)cc1	mIAP act 2.67
O=C(CSc1nc(=O)n(CCCN2CCOCC2)c2c1CCCC2)Nc1ccc(F)cc1	none (no result: bIAP activator, bIAP inhibitor)
CSc1nnc(-c2ccccc2)c(-c2ccccc2)n1	none (no result: bIAP activator, bIAP inhibitor)
O=C(NC1CCN(Cc2ccc(Cl)cc2)CC1)c1cn(-c2ccccc2)nc1-c1cccnc1	mIAP act 2.3 (no result: bIAP activator, bIAP inhibitor)
CCC(=O)N1CCN(c2ccc(NC(=O)COc3ccc(CC)cc3)cc2)CC1	none (no result: bIAP activator, bIAP inhibitor)
O=C(CCC1CCCCC1)Nc1ncn[nH]1	bIAP activator 2.3
C=C1CCN([C@@H](CC(C)C)C(=O)NCc2ccc(Cl)c(Cl)c2)S(=O)(=O)c2ccccc21	none (no result: bIAP activator, bIAP inhibitor)
Cc1ccc(C(O)c2nc3ccccc3n2C(C)C)cc1 (stereo unspecified)	bIAP activator 2.5
Cc1c(Cl)cccc1NC(=O)NC1CCCCC1	none
Cc1[nH]c2ccc(-c3nnc(SCC(=O)c4ccc(F)cc4)o3)cc2c1C	mIAP block 56.7
CCN(CC)S(=O)(=O)c1ccc(NC(=O)CCC2CCCCC2)cc1	bIAP activator 2.3 (no result: mIAP block, mIAP act, hIAP act, hIAP inh)
COc1cccc(/C=N/NC(=O)c2cnccn2)c1	bIAP activator 2.2
COc1ccc(-c2nn(C)c3sc(C(=O)NCc4ccco4)cc23)cc1OC	bIAP activator 3.5
COc1ccc(Cn2c(C)c(C)c(C#N)c2NC(=O)Nc2cccc(C)c2)cc1	mIAP act 2.2
CCC(=O)c1ccc(OCC(=O)N2CCN(c3ncccn3)CC2)cc1	none (no result: bIAP activator, bIAP inhibitor)
CC[C@]12c3[nH]c4ccc(Cl)cc4c3CCN1C(=O)[C@@H](CC(=O)NCc1ccc(OC)c(OC)c1)C[C@@H]2C(=O)N1CCN(C(=O)c2ccco2)CC1	none (no result: bIAP activator, bIAP inhibitor, hIAP act, hIAP inh)
Cc1ccc(CNC(=O)Nc2ccc3c(c2)N(C)C(=O)CS3)cc1	mIAP act 2.1
O=C(CCCc1ccccc1)Nc1ccnn1C1CCN(Cc2ccccn2)CC1	none (no result: bIAP activator, bIAP inhibitor)
CC(C)N=c1cc2n(-c3ccc(Cl)cc3)c3ccccc3nc-2cc1Nc1ccc(Cl)cc1	hIAP inh 39 (no result: bIAP activator, bIAP inhibitor)
CSc1cccc(NC(=O)Nc2nc3c(C)cccc3s2)c1	mIAP act 2.15 (no result: bIAP activator, bIAP inhibitor)
Cc1ccc(S(=O)(=O)N2[C@@H](c3cccc(Cl)c3)C(C(=O)O)=CC[C@H]2c2cccc(Cl)c2)cc1	mIAP block 42 (no result: bIAP activator, bIAP inhibitor)
COc1cccc(NC(=O)Nc2ccc3c(c2)N(C)C(=O)CS3)c1	mIAP act 2.71
O=C(O)c1cc(O)c2c(c1)C(=O)c1cc(O)cc(O)c1C2=O	mIAP block 40.1
COC(=O)c1ccccc1NC(=O)NCCc1ccccc1OC	none
Cc1nn(C)c(C)c1NC(=O)Nc1cccc(C(F)(F)F)c1	none
CN(CC(=O)Nc1ccccc1Sc1ccccc1)Cc1nc2ccccc2c(=O)[nH]1	none
O=C(Nc1cccnc1)Nc1cc(Cl)cc(Cl)c1	mIAP act 2.5
Cc1cc(-c2csc(NC(=O)c3ccc(C#N)cc3)n2)c(C)n1Cc1ccco1	mIAP block 41
Cc1cccc(C)c1NC1=NC2(CCCCC2)N=C(N)N1	none
CCOc1ccc(S(=O)(=O)NN)cc1	bIAP activator 2
CC(=O)ONC(=Nc1ccccc1)c1nonc1N	none (no result: bIAP activator, bIAP inhibitor)
CC1(C)Cc2c(sc3[nH]c(=S)n(Cc4ccco4)c(=O)c23)CO1	none
Cc1ccc(C(C)NC(=S)NCc2ccc(F)cc2)c(C)c1 (stereo unspecified)	mIAP act 2.14 (no result: bIAP activator, bIAP inhibitor)
CC(OC(=O)c1ccco1)C(=O)Nc1ccc(C(F)(F)F)cc1 (stereo unspecified)	none (no result: bIAP activator, bIAP inhibitor)
COc1ccc(S(=O)(=O)Nc2cccc3c2O[C@H](CN(C)Cc2ccncc2)[C@@H](C)CN([C@H](C)CO)C3=O)cc1	none (no result: bIAP activator, bIAP inhibitor)
O=C(NCc1ccco1)c1sc(=S)n2c1[nH]c(=O)c1ccccc12	mIAP block 40.0
CCc1cc(Cn2nc(-c3ccccc3)cc2C(=O)NCc2cccs2)on1	mIAP act 3.6 (no result: bIAP activator, bIAP inhibitor)
CCOC(=O)c1ccc(NC(=S)NC(=O)C2CCCC2)cc1	none (no result: bIAP activator, bIAP inhibitor)
CC12CCC(=O)N1C(C(=O)Nc1cccc(S(=O)(=O)N3CCCCCC3)c1)CS2 (stereo unspecified)	none (no result: bIAP activator, bIAP inhibitor)
CC(C)Cc1nc2ccccc2[nH]1	none (no result: bIAP activator, bIAP inhibitor)
Cc1ccc(-n2nnnc2SCC(=O)Nc2ccc(N3CCN(C)CC3)cc2)c(C)c1	none (no result: bIAP activator, bIAP inhibitor)
CCc1ccc(-c2nc(CN3CCC(C(=O)NCCc4ccc(OC)c(OC)c4)CC3)c(C)o2)cc1	bIAP activator 2.1
O=C(NCCN1CCOCC1)N1CCOCC1	none
O=S(=O)(c1ccc(N2CCC(c3ccc(Cl)cc3)=N2)cc1)N(CCO)CCO	bIAP activator 2.7, mIAP act 2.2
O=C(NC(=S)Nc1ccccc1N1CCOCC1)c1ccc(-c2cc(Cl)ccc2Cl)o1	bIAP activator 3.9
CC(C)Cn1c(N)c(C(=O)COC(=O)c2ccncc2)c(=O)n(C)c1=O	none
Cc1nnc(NC(=O)CSc2nnc(C)c(=O)n2N)s1	none (no result: bIAP activator, bIAP inhibitor)
O=C(NC1CC2CCC(C1)N2Cc1nnnn1Cc1ccco1)NC12CC3CC(CC(C3)C1)C2 (stereo unspecified)	bIAP activator 3.4

Assay outcomes as filed in PubChem BioAssay.
